Experiment [1] addresses Beta-2 adrenergic receptor (Cavia porcellus) (UniProt Q8K4Z4).
For experiment [2], the target named is Beta-1 adrenergic receptor (Cavia porcellus) (UniProt B0FL73).
For experiment [3], the species on record is Rattus norvegicus. Description: Ratio of rat Beta-2 to Beta-1 adrenoceptor antagonism. The experiment is classed as functional. The method in brief:
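Anesthetized, carotid-cannulated rats were given isoprenaline (0.2 µg kg-1 iv) before and after accumulative iv antagonist doses. The β1 value is the iv dose halving the tachycardia, read by cardiotachometer from the pulse. The β2 value is the iv dose halving the depressor response. The ratio compares these two doses.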

For experiment [4], the system named is Rattus norvegicus. Description: Beta-1-adrenoceptor blockade measured as inhibition of tachycardia caused by isoprenaline in anesthetized rats when administered intravenously. To be noted: iv. It counts as functional. The method in brief: (§1)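 Anesthetized rats with a catheterized carotid artery for blood pressure. Heart rate was taken from the pulse signal by cardiotachometer. Tachycardia to isoprenaline (0.2 µg kg-1 iv) was recorded before and after accumulative iv doses of antagonist (0.1 mL 100 g-1). The value is the iv dose giving 50% reduction of the isoprenaline tachycardia.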

Experiment [5] addresses Beta-1 adrenergic receptor (Rattus norvegicus) (UniProt P18090). In words: Beta-1 adrenergic receptor blockade measured as inhibition of tachycardia caused by isoprenaline in anesthetized rats when administered intravenously. The experiment is classed as functional. The method in brief: as §1
For experiment [6] the target is unchanged. Description: Beta-1 adrenergic receptor blockade measured as inhibition of tachycardia caused by isoprenaline in anesthetized rats when administered intravenously; inactive. The experiment is classed as functional. The method in brief:
as §1

For experiment [7], the target named is Beta-2 adrenergic receptor (Rattus norvegicus) (UniProt P10608).
Sequence of Beta-2 adrenergic receptor (Rattus norvegicus) (P10608 whole entry, looked up): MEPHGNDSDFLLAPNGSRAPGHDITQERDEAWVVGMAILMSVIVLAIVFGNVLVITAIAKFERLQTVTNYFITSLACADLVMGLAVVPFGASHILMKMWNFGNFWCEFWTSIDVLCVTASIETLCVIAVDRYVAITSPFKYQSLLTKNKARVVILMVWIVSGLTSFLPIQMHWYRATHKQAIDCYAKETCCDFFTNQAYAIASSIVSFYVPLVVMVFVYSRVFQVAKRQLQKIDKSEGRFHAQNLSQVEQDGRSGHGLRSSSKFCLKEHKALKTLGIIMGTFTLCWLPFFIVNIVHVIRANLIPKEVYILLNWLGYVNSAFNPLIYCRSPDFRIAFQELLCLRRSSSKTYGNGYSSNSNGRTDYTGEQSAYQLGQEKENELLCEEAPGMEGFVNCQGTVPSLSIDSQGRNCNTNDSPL

This is an account of results in ChEMBL document CHEMBL1122437, “beta 1-selective adrenoceptor antagonists. 1. Synthesis and beta-adrenergic blocking activity of a series of binary (aryloxy)propanolamines” (1983).

Activity calls are given as the source filed them. The calls are words filed in the database; no cut-off is given here.

Sequence of Beta-1 adrenergic receptor (Rattus norvegicus) (P18090 whole entry, looked up): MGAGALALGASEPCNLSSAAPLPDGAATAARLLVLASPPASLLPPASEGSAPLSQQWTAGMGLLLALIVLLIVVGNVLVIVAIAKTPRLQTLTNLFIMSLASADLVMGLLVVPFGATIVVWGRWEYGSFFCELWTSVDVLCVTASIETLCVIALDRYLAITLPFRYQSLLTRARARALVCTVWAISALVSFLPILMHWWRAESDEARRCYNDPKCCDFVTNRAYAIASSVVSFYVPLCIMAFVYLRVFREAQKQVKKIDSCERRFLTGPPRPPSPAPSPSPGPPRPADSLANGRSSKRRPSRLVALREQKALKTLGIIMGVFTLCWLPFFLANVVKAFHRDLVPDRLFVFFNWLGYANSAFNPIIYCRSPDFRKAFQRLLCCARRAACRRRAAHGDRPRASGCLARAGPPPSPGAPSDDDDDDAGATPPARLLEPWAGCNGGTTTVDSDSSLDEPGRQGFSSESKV
Sequence of Beta-2 adrenergic receptor (Cavia porcellus) (Q8K4Z4 whole entry, looked up): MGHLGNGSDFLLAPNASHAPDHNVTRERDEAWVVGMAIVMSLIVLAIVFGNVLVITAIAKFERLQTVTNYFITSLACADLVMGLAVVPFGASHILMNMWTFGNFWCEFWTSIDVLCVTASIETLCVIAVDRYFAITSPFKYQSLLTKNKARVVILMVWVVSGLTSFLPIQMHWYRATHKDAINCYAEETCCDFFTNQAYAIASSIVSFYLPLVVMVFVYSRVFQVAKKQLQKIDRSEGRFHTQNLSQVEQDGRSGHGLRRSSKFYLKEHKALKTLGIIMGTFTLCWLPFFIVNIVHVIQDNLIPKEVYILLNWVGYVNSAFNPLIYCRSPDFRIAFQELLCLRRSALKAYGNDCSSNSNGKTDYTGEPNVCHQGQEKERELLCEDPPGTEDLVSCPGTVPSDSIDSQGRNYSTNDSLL
Sequence of Beta-1 adrenergic receptor (Cavia porcellus) (B0FL73 1-467): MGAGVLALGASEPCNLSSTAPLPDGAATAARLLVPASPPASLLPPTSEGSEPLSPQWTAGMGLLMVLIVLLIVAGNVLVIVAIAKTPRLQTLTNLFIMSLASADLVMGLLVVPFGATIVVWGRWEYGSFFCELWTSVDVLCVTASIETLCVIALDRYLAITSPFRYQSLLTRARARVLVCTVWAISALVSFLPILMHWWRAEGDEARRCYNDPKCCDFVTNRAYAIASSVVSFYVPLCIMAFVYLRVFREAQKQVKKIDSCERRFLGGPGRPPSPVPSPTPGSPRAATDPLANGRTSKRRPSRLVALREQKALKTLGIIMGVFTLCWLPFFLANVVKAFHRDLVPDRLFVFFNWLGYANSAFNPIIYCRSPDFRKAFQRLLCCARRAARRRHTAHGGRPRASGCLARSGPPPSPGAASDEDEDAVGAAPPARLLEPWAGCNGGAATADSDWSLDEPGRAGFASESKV

As for `CC(C)NC[C@@H](O)COc1ccccc1OCCCCCCCCOc1ccccc1OC[C@@H](O)CNC(C)C`, the Affinity constant in experiment [1] worked out at 0.046 µM; in experiment [2], 0.007 µM.

As a reminder, the ED50 is the dose at which the effect has come halfway, by size or by number of responders. Regarding `CC(C)NC[C@@H](O)COc1ccccc1OCCCCCCOc1ccccc1OC[C@@H](O)CNC(C)C`, the Ratio in the experiment filed under Rattus norvegicus [3] turned out to be 0.13. The values for the Affinity constant in experiment [1] and in experiment [2] were 0.4 µM and 0.003 µM, respectively. In the experiment on Rattus norvegicus [4], this compound yielded an ED50 of 0.399 mg/kg.

As for `CC(C)NC[C@H](O)COc1ccc(OCCCCCCCCCCCCCCOc2ccc(OC[C@@H](O)CNC(C)C)cc2)cc1`, the Affinity constant in experiment [1] was above 10 µM; in experiment [2], 2.2 µM.

For `CC(C)NC[C@H](O)COc1cccc(OCCOCCOc2cccc(OC[C@@H](O)CNC(C)C)c2)c1`, the Affinity constant stood at 0.031 µM in experiment [1] and 1 µM in experiment [2].

Take `CC(C)NC[C@@H](O)COc1ccccc1OCCCCCCCCCCOc1ccccc1OC[C@@H](O)CNC(C)C`: in the experiment listed under Rattus norvegicus [3], the Ratio came out at 0.26. The Affinity constant in experiment [1] worked out at 0.17 µM; in experiment [2] it was 0.004 µM. In experiment [5], this compound came in with a median effective dose (ED50) of 0.491 mg/kg.

Regarding `CC(C)NC[C@@H](O)COc1ccccc1OCCCCCCCCCCCCOc1ccccc1OC[C@@H](O)CNC(C)C`, the Affinity constant in experiment [1] worked out at 0.015 µM; in experiment [2] it was 1 µM.

`CC(C)NC[C@H](O)COc1ccc(OCCOCCOCCOc2ccc(OC[C@@H](O)CNC(C)C)cc2)cc1`: the Ratio in the experiment filed under Rattus norvegicus [3] stood at 185. The values for the Affinity constant in experiment [1] and in experiment [2] were 0.03 µM and 0.01 µM, respectively. The compound also gave a median effective dose (ED50) in experiment [5] of 0.05 mg/kg.

On to `CC(C)NC[C@H](O)COc1ccccc1OCC(O)COc1ccccc1OC[C@@H](O)CNC(C)C`, for which, in the experiment filed under Rattus norvegicus [3], the Ratio amounted to 0.045. Also, the results for the Affinity constant in experiment [1] and in experiment [2] were 4.4e-05 µM and 0.65 µM, respectively. This compound also displayed an ED50 with Rattus norvegicus [4] of 0.993 mg/kg.

For the compound `CC(C)NC[C@@H](O)COc1ccccc1OCCCCCCCCCCCCCCCCCCCCOc1ccccc1OC[C@@H](O)CNC(C)C`, the figures for the Affinity constant in experiment [1] and in experiment [2] were above 10 µM and 1.5 µM, respectively.

`CC(C)NCC(O)COc1cccc2ccccc12` (stereo not given) [PROPRANOLOL] came in with an ED50 in the experiment with Rattus norvegicus [4] of 0.143 mg/kg.

Take `CC(C)NC[C@H](O)COc1ccc(OCCCCCCCCCCCCOc2ccc(OC[C@@H](O)CNC(C)C)cc2)cc1`: the Affinity constant in experiment [1] is 10 µM; in experiment [2], 0.1 µM.

Turning to `CC(C)NC[C@H](O)COc1ccc(OCCOCCOCCOCCOc2ccc(OC[C@@H](O)CNC(C)C)cc2)cc1`, in the experiment filed under Rattus norvegicus [3], the Ratio was above 70. Further, the Affinity constant in experiment [1] was 0.23 µM; in experiment [2], 0.1 µM. In addition, the ED50 in experiment [5] amounted to 0.282 mg/kg.

As for `CC(C)NC[C@H](O)COc1ccccc1OCCOCCOCCOCCOc1ccccc1OC[C@@H](O)CNC(C)C`, in the experiment listed under Rattus norvegicus [3], the Ratio is 0.55. Moreover, the results for the Affinity constant in experiment [1] and in experiment [2] were 4e-05 µM and 0.055 µM, respectively. This compound also yielded a 50% effective dose (ED50) in experiment [5] of 0.029 mg/kg.

In the case of `CC(C)NC[C@H](O)COc1ccc(OCCCCCCOc2ccc(OC[C@@H](O)CNC(C)C)cc2)cc1`, the Ratio in the experiment listed under Rattus norvegicus [3] came out at 3.3. The Affinity constant was above 10 µM in experiment [1] and 0.01 µM in experiment [2]. Besides, in the experiment on Rattus norvegicus [4], the ED50 worked out at 0.776 mg/kg.

With `CC(C)NC[C@H](O)COc1ccc(OCCCCCCCCCCOc2ccc(OC[C@@H](O)CNC(C)C)cc2)cc1`, the ED50 result in experiment [6] and in experiment [7] was “inactive” each time. For the same compound, the Affinity constant in experiment [1] was above 10 µM; in experiment [2] it was 0.022 µM.

As to `CC(C)NC[C@H](O)COc1cccc(OCCCOc2cccc(OC[C@@H](O)CNC(C)C)c2)c1`, the Ratio in the experiment listed under Rattus norvegicus [3] stood at 1.56. Further, the Affinity constant in experiment [1] is 0.007 µM; in experiment [2], 0.7 µM. This compound also showed an ED50 with Rattus norvegicus [4] of 0.653 mg/kg.

Take `CC(C)NC[C@H](O)COc1ccccc1OCCOCCOc1ccccc1OC[C@@H](O)CNC(C)C`: the Ratio in the experiment filed under Rattus norvegicus [3] amounted to 0.39. Further, the Affinity constant in experiment [1] came out at 0.015 µM; in experiment [2], 0.15 µM. The compound further displayed a median effective dose (ED50) in the experiment with Rattus norvegicus [4] of 0.384 mg/kg.

As for `CC(C)NC[C@H](O)COc1ccc(OCCCOc2ccc(OC[C@@H](O)CNC(C)C)cc2)cc1`, the Ratio in the experiment listed under Rattus norvegicus [3] was above 1.74. Further, the Affinity constant was determined as 0.24 µM in experiment [1] and 0.2 µM in experiment [2]. For the same compound, the 50% effect level with Rattus norvegicus [4] (ED50) was put at a dose of 1.15 mg/kg.

`CC(C)NC[C@@H](O)COc1ccccc1OCCCCCCCCCCCCCCOc1ccccc1OC[C@@H](O)CNC(C)C`: the values for the Affinity constant in experiment [1] and in experiment [2] were 1 µM and 0.2 µM, respectively.

`CC(C)NC[C@H](O)COc1ccc(OCCCCCCCCCCCCCCCCCCCCOc2ccc(OC[C@@H](O)CNC(C)C)cc2)cc1`: the figures for the Affinity constant in experiment [1] and in experiment [2] were 0.42 µM and 2.5 µM, respectively.

Take `CC(C)NC[C@H](O)COc1ccc(OCCOCCOc2ccc(OC[C@@H](O)CNC(C)C)cc2)cc1`: the Ratio in the experiment listed under Rattus norvegicus [3] stood at 192. For the same compound, the Affinity constant in experiment [1] came out at 0.36 µM; in experiment [2] it was 0.01 µM. Moreover, the 50% effect level in the experiment on Rattus norvegicus [4] (ED50) was put at a dose of 0.052 mg/kg.

`CC(C)NC[C@H](O)COc1ccc(OCCCCCCCCOc2ccc(OC[C@@H](O)CNC(C)C)cc2)cc1`: the Affinity constant in experiment [1] came to 1.5 µM; in experiment [2], 0.44 µM.

As to `CC(C)NC[C@H](O)COc1ccccc1OCCCOc1ccccc1OC[C@@H](O)CNC(C)C`, the Ratio in the experiment filed under Rattus norvegicus [3] came out at 0.22. In addition, the Affinity constant in experiment [1] worked out at 0.00064 µM; in experiment [2], 0.035 µM. Moreover, the ED50 in the experiment with Rattus norvegicus [4] amounted to 0.768 mg/kg.

As for `CC(C)NC[C@@H](O)COc1ccccc1OCCOCCOCCOc1ccccc1OC[C@@H](O)CNC(C)C`, the Ratio in the experiment listed under Rattus norvegicus [3] is 1.35. In addition, the Affinity constant in experiment [1] was determined as 0.00085 µM; in experiment [2], 0.06 µM. Also, the median effective dose (ED50) in experiment [5] is 0.082 mg/kg.
